Compounds with a hit are over-represented: about 3.4% of the library has one in this group of screens.
AHR activator: activates the human aryl hydrocarbon receptor; AHR-responsive luciferase reporter cells, luminescence; activation, % at 5 µM; 320,000 compounds, 2.5% hits; AID 2796; in the data active = activation above about 47%
APOBEC3A inh: blocks human APOBEC3A ssDNA deamination; recombinant A3A, FAM/TAMRA ssDNA deamination fluorescence; inhibition, % at 20 µM; 330,000 compounds, 0.41% hits; AID 493011;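 active = at least 40% inhibition at 20 µM here, with at most 30% in a related deaminase screen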
UCH37 inh: blocks the human deubiquitinase UCH37; Q9Y5K5; purified proteasome/UCH37, Ub-AMC cleavage fluorescence; inhibition, % (test concentration not listed); 330,000 compounds, 0.33% hits; AID 588478;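 active = mean inhibition over replicate wells above about 20%, limit read from the data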
Target sequence (Q9Y5K5 whole entry, looked up): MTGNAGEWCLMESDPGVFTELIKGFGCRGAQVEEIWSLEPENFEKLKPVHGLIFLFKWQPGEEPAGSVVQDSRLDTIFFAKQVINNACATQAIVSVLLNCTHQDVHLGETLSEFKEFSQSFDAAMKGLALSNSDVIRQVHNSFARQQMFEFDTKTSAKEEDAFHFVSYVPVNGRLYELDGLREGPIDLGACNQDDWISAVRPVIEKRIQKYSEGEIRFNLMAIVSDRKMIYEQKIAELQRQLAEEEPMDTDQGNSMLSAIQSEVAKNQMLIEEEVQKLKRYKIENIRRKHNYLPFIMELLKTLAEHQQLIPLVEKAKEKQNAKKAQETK
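Assay system: Proteasome-bound UCH37. Buffer or medium: pH 7.4 Tris-HCl (50 mM) with ovalbumin, ATP-MgCl2, DTT. Incubation: 30 min preincubation with enzyme, 25 min cleavage at room temperature. Measured by: fluorescence, ex 355 nm, em 460 nm. Read-out basis: percent inhibition. Control set: wells without proteasome as full block, compound-free enzyme plus substrate as uninhibited.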
Arr AP2 block: human beta-arrestin and AP2 interaction inhibition | FITC-arrestin peptide / GST-AP2 beads, flow cytometry; AP2 beta2 appendage carries R879A mutation | inhibition, % at 10 µM | 340,000 compounds, 0.31% hits | AID 504490;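 active = inhibition above a set limit, near 3 SD of compounds lacking own fluorescence, cut at about 54% in these data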
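Assay system: GST-AP2 R879A bound to glutathione beads, E. coli-expressed; Medium: PBS with 0.05% Tween 20 and 0.1% BSA; Also added: fluorescein-tagged arrestin peptide at 50 nM final; Timing: 12 min plus 1 h, RT; Measured by: flow cytometry, FL1 (488/535 nm); Evaluation: percent drop in bead-associated FITC signal.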
APOBEC3G inh: inhibitors of human APOBEC3G DNA deaminase; recombinant A3G, ssDNA deamination FAM/TAMRA fluorescence; inhibition, % at 20 µM; 330,000 compounds, 0.28% hits; AID 493012;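 active = inhibition of at least 40% at 20 µM, with no more than 30% in the related APOBEC3A deaminase screen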
PolyA inh: blocks polyadenylation in yeast reporter cells. S. cerevisiae SKY197-pL101 polyadenylation reporter, beta-gal luminescence; efflux-impaired pdr1/pdr3 knockout yeast; score 100 = 6 SD above DMSO. activity score, % at 12 µM. 300,000 compounds, 0.02% hits;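 active = lowest replicate activity score at least 50, where 100 means six control SD above control mean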;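 note: yeast exposed to compound for 9 h at 30 °C; higher score means more reporter readthrough which indicates perturbed polyadenylation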
APOBEC3G confirm: APOBEC3G (human) deaminase inhibition, confirmed; 890 compounds, 72% hits; inhibition, % at 20 µM; recombinant A3G ssDNA deaminase, UDG/FAM-TAMRA fluorescence; shares compounds with APOBEC3G inh; AID 493152;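 active = inhibition reaching a set limit in any replicate at 20 µM, the limit being 80% of the first screen's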
UDG A3G counter: E. coli UDG inhibition in APOBEC3G counter-screen | shares compounds with APOBEC3G inh | UDG counterscreen, FAM/TAMRA oligo fluorescence | inhibition, % at 20 µM | 710 tested, under 10 active;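 active = compounds giving 40% or more inhibition at 20 µM in any one of the three replicates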;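 note: inhibitors lower the FAM signal released by uracil excision and alkaline cleavage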
Target sequence (P12295 whole entry, looked up): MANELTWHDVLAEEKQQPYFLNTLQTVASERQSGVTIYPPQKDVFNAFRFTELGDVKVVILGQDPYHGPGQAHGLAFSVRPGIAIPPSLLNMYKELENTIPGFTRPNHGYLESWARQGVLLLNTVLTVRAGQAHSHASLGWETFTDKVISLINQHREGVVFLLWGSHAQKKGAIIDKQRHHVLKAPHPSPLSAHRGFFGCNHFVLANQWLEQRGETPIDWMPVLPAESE
A number is an active result; n = inactive; x = no result given.

SMILES	AHR activator	APOBEC3A inh	UCH37 inh	Arr AP2 block	APOBEC3G inh	PolyA inh	APOBEC3G confirm	UDG A3G counter
Cc1nnsc1-c1onc(C)c1C(=O)ON=Cc1ccc(Cl)cc1	x	x	n	x	x	x	x	x
S=c1[nH]nc(-c2cc(-c3ccccc3)n[nH]2)n1/N=C/c1ccc(Cl)c(Cl)c1	n	n	x	n	n	n	x	x
O=S(=O)(NN=Cc1ccc2c(c1)OCO2)c1ccccc1	x	x	n	x	x	x	x	x
COc1cccc(C2CC(=O)N3CN(c4ccccc4F)CSC3=C2C#N)c1 (stereo unspecified)	n	n	n	n	57	n	31	n
CCN(CC)S(=O)(=O)c1cccc(-c2n[nH]c(=S)n2C)c1	n	n	n	n	45.6	n	69.4	n
Cc1ccc(C(=O)NNC(=S)NC(=O)COc2ccccc2)cc1	n	n	n	n	53	n	50	n
CC(C)COC(=O)c1cccc2c1-c1ccccc1C2=NO	x	x	n	x	x	x	x	x
O=C1NN=C(CSc2n[nH]c(=S)s2)CS1	n	n	n	n	67.5	n	67.1	n
Cc1ccc(-c2n[nH]c(=S)n2C)cc1Cl	n	n	n	n	49.9	n	61.2	n
O=C(NN=Cc1cccc2ccccc12)c1ccc(CN2CCOCC2)cc1	x	x	n	x	x	x	x	x
Cc1ccc(S(=O)(=O)N2CCN(CC(=O)NN=Cc3ccco3)CC2)cc1	x	x	n	x	x	x	x	x
c1ccc(SSc2ccccn2)nc1	n	n	n	n	63.8	n	87.8	n
O=[N+]([O-])c1ccc(S(=O)(=O)NN=Cc2ccsc2)cc1	x	x	n	x	x	x	x	x
COc1ccc(CCN(C)C(=O)c2cc(-c3ccccc3)nc3ccccc23)cc1OC	x	n	n	n	n	n	x	x
COc1cc(C2CC(=O)N3CN(c4ccccc4C)CSC3=C2C#N)cc(OC)c1OC (stereo unspecified)	n	n	x	x	49	n	33	x
CCCCCCCC(=O)NN=Cc1ccco1	x	x	n	x	x	x	x	x
O=C(NN1C(=O)C2CC=C(Cl)CC2C1=O)c1ccncc1 (stereo unspecified)	n	n	n	n	40.1	n	40.5	n
O=C1CC(c2ccc(O)c(O)c2)Oc2c1ccc(O)c2O (stereo unspecified)	n	n	n	n	41.1	x	54.5	x
Cc1c2cnn(CC(=O)Nc3c(F)c(F)cc(F)c3F)c(=O)c2c(C)n1Cc1ccccc1F	n	n	n	n	44.9	n	47.7	n
S=c1[nH]nc(-c2ccccn2)n1/N=C/c1ccc(Cl)c(Cl)c1	n	n	x	n	45.5	n	45.1	n
CCOc1ccccc1N1C(=O)CC(Sc2n[nH]c(-c3ccccc3)n2)C1=O (stereo unspecified)	n	n	n	n	58	n	66	n
CC1CC(=N/N=C2/NC(=O)CS2)CC(C)(C)C1 (stereo unspecified)	x	x	n	x	x	x	x	x
CCn1c(SCC(=O)Nc2ccc(OC)c(OC)c2)nnc1-c1ccco1	n	n	n	n	43	n	n	n
OCc1ccccc1OCCOc1ccc(Cl)c2cccnc12	n	n	n	n	n	n	x	x
Cc1ccc(-c2csc(Nc3ccc(S(N)(=O)=O)cc3)n2)o1	n	n	n	n	52.2	n	n	n
SMILES	AHR activator	APOBEC3A inh	UCH37 inh	Arr AP2 block	APOBEC3G inh	PolyA inh	APOBEC3G confirm	UDG A3G counter
COc1cc(C(=S)N2CCN(c3cccc(Cl)c3)CC2)ccc1O	n	n	n	n	50	n	40	n
COc1cccc2cc(-c3ccnc(N)n3)oc12	n	n	x	n	n	n	x	x
COc1cccc(CN2CCN(Cc3[nH]c4ccccc4c3C)CC2CCO)c1 (stereo unspecified)	n	n	n	n	51	n	n	n
C=CCCC(=O)Nc1ccc(Br)cn1	n	n	n	n	55.1	n	n	x
CN(C)CCCNc1oc(-c2ccccc2)nc1C#N	n	n	n	n	n	n	x	x
COc1ccc(C(C)=NNc2nc(-c3ccccc3)cc(=O)[nH]2)cc1	x	x	n	x	x	x	x	x
O=C(Nc1nnc(COc2ccc(Cl)cc2)s1)C1CCCO1 (stereo unspecified)	n	n	x	n	45.1	n	20.8	n
S=c1[nH]nc(Nc2ccccc2Cl)s1	n	n	n	n	45.4	n	65.8	n
O=C(NN=Cc1c(F)c(F)c(F)c(F)c1F)c1cc(-c2ccccc2)nc2ccccc12	x	x	n	x	x	x	x	x
CCOC(=O)Cn1c(=O)oc2cc(S(=O)(=O)Nc3cc(Cl)ccc3OC)ccc21	n	n	n	n	n	n	x	x
O=C(N/N=C/c1cccc(OC2CSC2)c1)c1ccccc1O	n	n	x	n	73.3	n	n	n
CCN(Cc1ccccc1)c1ccc(C=NNC(=S)NC(C)C)cc1	x	x	n	x	x	x	x	x
COc1ccc(N2C(=O)/C(=C/c3cccs3)NC2=S)cc1	n	n	n	n	60	n	39	n
CCCCC12CN3CCN(CC(C3)C1=NNC(=O)c1ccccc1N)C2	x	x	n	x	x	x	x	x
Cc1nnc(N=c2ssnc2Cl)o1	n	n	x	n	73.8	x	89.2	n
Cc1nc2ccccc2c(=O)n1NC(=O)/C=C/c1ccccc1Cl	n	n	n	n	n	n	x	x
Cc1ccccc1C(=O)NNC(=S)NC(=O)COc1ccccc1	n	n	n	n	44	n	64	n
Cc1ccccc1C(=O)NCC(=O)NNC(=S)NC(=O)c1ccccc1	n	n	n	n	43	n	n	n
COc1ccc(OC)c(C2CC(=O)N3CN(c4ccccc4F)CSC3=C2C#N)c1 (stereo unspecified)	n	n	n	n	67	n	n	n
NC(=NOC(=O)c1cc([N+](=O)[O-])ccc1Cl)c1ccccn1	x	x	n	x	x	x	x	x
C/C(C=NNC(=O)c1cc(-c2cccn2C)n[nH]1)=C\c1ccccc1	x	x	n	x	x	x	x	x
C=C(C)CNC(=S)NN=Cc1ccc([N+](=O)[O-])cc1	x	x	n	x	x	x	x	x
CCCCCCCCC[n+]1cccc2c3ccccc3ccc21	n	n	n	n	n	n	x	x
COc1cc(C=NNc2ncnc3sc4c(c23)CCC4)ccc1O	x	x	n	x	x	x	x	x
O=C(CCc1ccccc1)NN=Cc1cc2c(cc1Br)OCO2	x	x	n	x	x	x	x	x
C=C(C)C(=O)Nc1ccc2c(c1)OCCOCCOCCO2	n	n	n	n	78.1	n	85.5	x
O=C(NN=Cc1ccc([N+](=O)[O-])o1)c1cn(-c2ccccc2)nc1-c1ccccc1	x	x	n	x	x	x	x	x
